From ChEMBL document CHEMBL1240413, “Synthesis and evaluation of vinyl sulfones as caspase-3 inhibitors. A structure-activity study” (Eur J Med Chem, 2010)

Key:
Caspase-3 = molecular target: T1, Caspase-3 (Homo sapiens, UniProt P42574); assay: Inhibition of human recombinant caspase 3 assessed as fluorescent 7-amido-4-methylcoumarin release
T1 sequence (P42574 whole entry): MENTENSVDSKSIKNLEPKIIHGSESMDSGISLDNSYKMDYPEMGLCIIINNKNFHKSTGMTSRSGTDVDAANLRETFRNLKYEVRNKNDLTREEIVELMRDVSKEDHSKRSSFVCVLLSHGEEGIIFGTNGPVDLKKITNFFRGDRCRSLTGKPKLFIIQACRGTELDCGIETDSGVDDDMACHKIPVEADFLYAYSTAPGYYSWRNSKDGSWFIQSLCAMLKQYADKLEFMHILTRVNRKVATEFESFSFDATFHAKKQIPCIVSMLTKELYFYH

Caspase-7 = molecular target: T2, Caspase-7 (Homo sapiens, UniProt P55210); assay: Inhibition of human recombinant caspase 7 assessed as fluorescent 7-amido-4-methylcoumarin release
T2 sequence (P55210 whole entry): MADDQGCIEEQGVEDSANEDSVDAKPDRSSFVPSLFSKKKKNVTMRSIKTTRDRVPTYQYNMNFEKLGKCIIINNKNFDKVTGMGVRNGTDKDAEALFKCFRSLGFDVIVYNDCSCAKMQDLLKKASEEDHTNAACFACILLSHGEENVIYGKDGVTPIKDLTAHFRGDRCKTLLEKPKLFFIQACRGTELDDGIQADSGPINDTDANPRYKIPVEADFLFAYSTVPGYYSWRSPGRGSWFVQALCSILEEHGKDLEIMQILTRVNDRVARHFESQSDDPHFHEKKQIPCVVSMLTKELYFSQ
Outline: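 Recombinant human caspase-7, 1 U per well final, was mixed with inhibitor at various concentrations in 20 mM HEPES, 2 mM EDTA, 0.1% CHAPS, 5 mM DTT, pH 7.4. The reaction was started by adding Ac-DEVD-AMC substrate, with a stock of 2 mM in DMSO. AMC release was followed continuously at 37 °C (ex 360, em 460 nm), and IC50 was determined.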

IC50 (Caspase-3) [µM]	IC50 (Caspase-7) [µM]	Structure (SMILES)
388	–	CC(C)[C@H](NC(=O)OCc1ccccc1)C(=O)N[C@H](/C=C/S(=O)(=O)c1ccccc1)CC(=O)O
–	> 200	CC[C@H](C)[C@H](NC(=O)OCc1ccccc1)C(=O)N[C@H](/C=C/S(=O)(=O)c1ccccc1)CC(=O)O
656	–	C[C@H](NC(=O)OCc1ccccc1)C(=O)N[C@H](/C=C/S(C)(=O)=O)CC(=O)O
133	> 200	CC(C)[C@H](NC(=O)OCc1ccccc1)C(=O)N[C@H](/C=C/S(C)(=O)=O)CC(=O)O
–	> 200	CC[C@H](C)[C@H](NC(=O)OCc1ccccc1)C(=O)N[C@H](/C=C/S(C)(=O)=O)CC(=O)O
–	> 200	CC(C)[C@H](NC(=O)OCC1c2ccccc2-c2ccccc21)C(=O)N[C@H](/C=C/S(=O)(=O)c1ccccc1)CC(=O)O
–	> 200	CC(C)[C@H](NC(=O)OCC1c2ccccc2-c2ccccc21)C(=O)N[C@H](/C=C/S(C)(=O)=O)CC(=O)O
–	0.0591	CC(=O)N[C@@H](CC(=O)O)C(=O)N[C@@H](CCC(=O)O)C(=O)N[C@H](C(=O)N[C@H](C=O)CC(=O)O)C(C)C

The next lines start with the molecule.

Structure (SMILES)	IC50 (Caspase-3) [µM]	IC50 (Caspase-7) [µM]
O=C(O)C[C@@H](/C=C/S(=O)(=O)c1ccccc1)NC(=O)OCc1ccccc1	453	–
CS(=O)(=O)/C=C/[C@H](CC(=O)O)NC(=O)OCc1ccccc1	435	–
O=C(O)C[C@@H](/C=C/S(=O)(=O)c1ccccc1)NC(=O)OCC1c2ccccc2-c2ccccc21	–	> 200
CS(=O)(=O)/C=C/[C@H](CC(=O)O)NC(=O)OCC1c2ccccc2-c2ccccc21	–	> 200
C[C@H](NC(=O)OCc1ccccc1)C(=O)N[C@H](/C=C/S(=O)(=O)c1ccccc1)CC(=O)O	343	–
